Assay results taken from ChEMBL document CHEMBL3399995, “Synthesis and biological evaluation of benzimidazole acridine derivatives as potential DNA-binding and apoptosis-inducing agents” (Bioorg Med Chem, 2015).
Each block holds one molecule with its values, some of them ahead of it. The source made the active and inactive calls. The calls are words filed in the database; no cut-off is given here.

How the values were obtained:
K562 [1] = experiment: Antiproliferative activity against human K562 cells after 48 hrs by MTT assay; format: functional, cell-based; conditions: K562, 48 h
Outline: (§1)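 Cells were grown at 37 °C in 5% CO₂ with 10% FBS, penicillin and streptomycin. Media were IMDM for K562; DMEM for HepG-2, A-375, U-118 MG and A172; RPMI 1640 for CNE-2 and HeLa; MEM-EBSS for U251. MTT (5 mg/mL) was added for 4 h at 37 °C, formazan dissolved in DMSO, and A490 read. IC50 is the concentration giving 50% growth inhibition.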

[2] = target: T1, DNA topoisomerase 1 (Homo sapiens) (UniProt P11387); experiment: Inhibition of recombinant human DNA topoisomerase 1 assessed as relaxation of plasmid DNA pBR322 at 50 uM by agarose gel electrophoresis
T1 sequence (whole entry): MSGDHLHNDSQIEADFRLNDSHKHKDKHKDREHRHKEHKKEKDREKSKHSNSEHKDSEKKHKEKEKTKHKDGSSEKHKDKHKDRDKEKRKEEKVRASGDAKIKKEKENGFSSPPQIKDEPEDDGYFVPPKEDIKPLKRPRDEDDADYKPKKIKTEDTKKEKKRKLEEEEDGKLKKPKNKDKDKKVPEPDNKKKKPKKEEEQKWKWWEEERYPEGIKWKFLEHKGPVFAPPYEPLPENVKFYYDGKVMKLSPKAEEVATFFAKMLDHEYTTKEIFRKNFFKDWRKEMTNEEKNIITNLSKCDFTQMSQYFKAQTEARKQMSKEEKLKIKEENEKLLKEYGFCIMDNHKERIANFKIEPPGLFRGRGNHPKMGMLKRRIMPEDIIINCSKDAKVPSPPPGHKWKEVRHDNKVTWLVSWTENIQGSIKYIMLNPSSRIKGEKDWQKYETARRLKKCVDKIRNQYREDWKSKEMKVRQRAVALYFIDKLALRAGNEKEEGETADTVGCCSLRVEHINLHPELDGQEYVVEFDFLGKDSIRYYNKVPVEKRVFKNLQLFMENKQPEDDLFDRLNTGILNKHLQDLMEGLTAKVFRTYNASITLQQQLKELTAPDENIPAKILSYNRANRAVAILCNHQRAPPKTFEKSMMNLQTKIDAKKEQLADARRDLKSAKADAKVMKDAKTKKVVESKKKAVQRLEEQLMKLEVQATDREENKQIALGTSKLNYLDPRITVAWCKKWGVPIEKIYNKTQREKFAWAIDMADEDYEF
Outline: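 pBR322 (100 ng) was incubated with 1.0 unit recombinant human topoisomerase I and compound (50 μM) at 37 °C for 30 min. Relaxation buffer was 35 mM Tris-HCl pH 8.0, 5 mM MgCl2, 72 mM KCl, 0.01% BSA, 2 mM spermidine, 5 mM DTT. Products were resolved on 1% agarose in TAE at 100 V for 25 min and stained with ethidium bromide.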

HepG2 = experiment: Antiproliferative activity against human HepG2 cells after 48 hrs by MTT assay; format: functional, cell-based; conditions: HepG2, 48 h; outline: as §1
Calf thymus DNA [3] = experiment: Binding affinity to calf thymus DNA after 3 mins by fluorescence absorption spectroscopy; format: nucleic-acid assay; conditions: Bos taurus
Outline: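 Fluorescence titration of the compound (3.75 μM final) in 10 mM Tris-HCl, 10 mM NaCl, pH 7.0, with ct DNA at 0, 1, 2, 3, 4 and 5 μM final. Samples sat 3 min before emission spectra were recorded. The binding constant came from the Stern-Volmer fit F0/F = 1 + K[Q], with [Q] the DNA concentration.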

K562 [4] = experiment: Induction of apoptosis in human K562 cells assessed as viable cells at 2.5 uM by annexin V-FITC/propidium iodide staining-based flow cytometry (reference value: 98.9%); format: functional; conditions: read-out: Activity
K562 [5] = experiment: Induction of apoptosis in human K562 cells assessed as activation of caspase 7 at 10 uM after 48 hrs by Western blot analysis; format: functional, cell-based
Outline: (§2)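 K562 cells in 6 cm dishes were exposed to 1, 5 or 10 μM for 48 h, then lysed at 0 °C for 0.5 h and spun at 20,000 g for 10 min. Protein was measured by BCA. Lysates were run on 12% SDS-PAGE and transferred to PVDF. Membranes were blocked in 5% milk for 1 h, then given primary antibody overnight at 4 °C.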

K562 [6] = experiment: Induction of apoptosis in human K562 cells assessed as activation of caspase 9 at 10 uM after 48 hrs by Western blot analysis; format: functional, cell-based; outline: as §2
[7] = Antiproliferative activity against human CNE2 cells after 48 hrs by MTT assay; format: functional, cell-based; conditions: CNE-2, 48 h; outline: as §1
K562 [8] = experiment: Induction of apoptosis in human K562 cells assessed as viable cells at 10 uM by annexin V-FITC/propidium iodide staining-based flow cytometry (reference value: 98.9%); format: functional; conditions: read-out: Activity
K562 [9] = experiment: Induction of apoptosis in human K562 cells assessed as downregulation of Bcl-xL protein expression at 10 uM after 48 hrs by Western blot analysis; format: functional, cell-based; outline: as §2
K562 [10] = experiment: Induction of apoptosis in human K562 cells assessed as PARP cleavage at 10 uM after 48 hrs by Western blot analysis; format: functional, cell-based; outline: as §2
K562 [11] = experiment: Induction of apoptosis in human K562 cells assessed as necrotic cells at 2.5 uM by annexin V-FITC/propidium iodide staining-based flow cytometry (reference value: 0.203%); format: functional
K562 [12] = experiment: Induction of apoptosis in human K562 cells assessed as early apoptotic cells at 10 uM by annexin V-FITC/propidium iodide staining-based flow cytometry (reference value: 0.709%)
A-375 = experiment: Antiproliferative activity against human A375 cells after 48 hrs by MTT assay; format: functional, cell-based; conditions: A-375, 48 h; outline: as §1
Calf thymus DNA [13] = experiment: Binding affinity to calf thymus DNA after 3 mins by UV-vis absorption spectra analysis; format: nucleic-acid assay, Bos taurus
Outline: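 ct DNA titration of the compound (40 μM) in 10 mM Tris-HCl, 10 mM NaCl, pH 7.0, at [DNA]/[compound] 0–1.0, in a 1.0 cm quartz cell. Samples sat 3 min before UV-vis spectra were recorded. Kb was taken as the slope-to-intercept ratio of [DNA]/(εa−εf) plotted against [DNA].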

[14] = Antiproliferative activity against human U118MG cells after 48 hrs by MTT assay; format: functional, cell-based; conditions: U-118-MG; outline: as §1
K562 [15] = experiment: Induction of apoptosis in human K562 cells assessed as apoptotic cells at 10 uM by annexin V-FITC/propidium iodide staining-based flow cytometry (reference value: 0.162%)
K562 [16] = experiment: Induction of apoptosis in human K562 cells assessed as loss of mitochondrial membrane potential at 2.5 uM using JC-1 staining by fluorescence assay; format: functional, cell-based
Outline: (§3)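 Mitochondrial membrane potential in treated K562 cells (0, 2.5, 10 μM) was measured with a JC-1 kit. Red fluorescence marks high potential and green marks low. CCCP at 10 μM served as positive control.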

[17] = Antiproliferative activity against human A172 cells after 48 hrs by MTT assay; format: functional, cell-based; conditions: A 172, 48 h; outline: as §1
K562 [18] = experiment: Induction of apoptosis in human K562 cells assessed as necrotic cells at 10 uM by annexin V-FITC/propidium iodide staining-based flow cytometry (reference value: 0.203%); format: functional
K562 [19] = experiment: Induction of apoptosis in human K562 cells assessed as late apoptotic or necrotic cells at 2.5 uM by annexin V-FITC/propidium iodide staining-based flow cytometry (reference value: 0.162%)
K562 [20] = experiment: Induction of apoptosis in human K562 cells assessed as early apoptotic cells at 2.5 uM by annexin V-FITC/propidium iodide staining-based flow cytometry (reference value: 0.709%)
HeLa = experiment: Antiproliferative activity against human HeLa cells after 48 hrs by MTT assay; format: functional, cell-based; outline: as §1
U-251 = experiment: Antiproliferative activity against human U251 cells after 48 hrs by MTT assay; format: functional, cell-based; conditions: U-251, 48 h; outline: as §1
K562 [21] = experiment: Induction of apoptosis in human K562 cells assessed as loss of mitochondrial membrane potential at 10 uM using JC-1 staining by fluorescence assay; format: functional, cell-based; outline: as §3
K562 [22] = experiment: Induction of apoptosis in human K562 cells assessed as activation of caspase 3 at 10 uM after 48 hrs by Western blot analysis; format: functional, cell-based; outline: as §2

- IC50 (K562 [1]): 11.8 µM
- inhibition [2]: Active
- IC50 (HepG2): 40.6 µM
SMILES: Clc1ccc2nc3ccccc3c(NCc3nc4ccccc4[nH]3)c2c1

- IC50 (K562 [1]): 7.52 µM
- inhibition [2]: Active
- IC50 (HepG2): > 50 µM
SMILES: CCc1ccc2nc3ccccc3c(NCc3nc4ccccc4[nH]3)c2c1

- Activity (Calf thymus DNA [3]): Active
- IC50 (K562 [1]): 2.68 µM
- IC50 (A-375): 3.2 µM
- inhibition [2]: Active
- IC50 (HeLa): 2760 nM
- IC50 (U-251): 2390 nM
- IC50 (HepG2): 8.11 µM
SMILES: CCCCc1ccc2nc3ccccc3c(NCc3nc4ccccc4[nH]3)c2c1
- viability at 2.5 µM (K562 [4]): 83.3%
- Activity (K562 [5]): Active
- Activity (K562 [6]): Active
- IC50 [7]: 2620 nM
- viability at 10 µM (K562 [8]): 30.8%
- Activity (K562 [9]): Active
- Activity (K562 [10]): Active
- Activity (K562 [11]): 0.55%
- early apoptotic cells at 10 µM (K562 [12]): 57.3%
- Kb (Calf thymus DNA [13]): 1.88 ×10⁵ /M
- IC50 [14]: 1980 nM
- apoptotic cells at 10 µM (K562 [15]): 10.6%
- Activity (K562 [16]): Active
- IC50 [17]: 2860 nM
- Activity (K562 [18]): 1.37%
- late apoptotic or necrotic cells at 2.5 µM (K562 [19]): 1.27%
- early apoptotic cells at 2.5 µM (K562 [20]): 14.9%
- Activity (K562 [21]): Active
- Activity (K562 [22]): Active

- IC50 (K562 [1]): 2.82 µM
- inhibition [2]: Active
- IC50 (HepG2): > 50 µM
SMILES: c1ccc2[nH]c(-c3ccc(Nc4c5ccccc5nc5ccccc45)cc3)nc2c1

- IC50 (K562 [1]): 12.3 µM
- inhibition [2]: Active
- IC50 (HepG2): 38.8 µM
SMILES: Cc1ccc2nc3ccccc3c(NCc3nc4ccccc4[nH]3)c2c1

- IC50 (K562 [1]): 14 µM
- inhibition [2]: Active
- IC50 (HepG2): > 50 µM
SMILES: c1ccc2[nH]c(Sc3c4ccccc4nc4ccccc34)nc2c1

- IC50 (K562 [1]): 25.1 µM
- inhibition [2]: Active
- IC50 (HepG2): 32.6 µM
SMILES: Cc1ccc2c(NCc3nc4ccccc4[nH]3)c3ccccc3nc2c1

- IC50 (K562 [1]): 42.6 µM
- inhibition [2]: Active
- IC50 (HepG2): > 50 µM
SMILES: Cc1cccc2c(NCc3nc4ccccc4[nH]3)c3ccccc3nc12

- IC50 (K562 [1]): 8.63 µM
- inhibition [2]: Active
- IC50 (HepG2): 4.53 µM
SMILES: COc1ccc2nc3ccccc3c(Nc3nc4ccccc4[nH]3)c2c1

- IC50 (K562 [1]): 17.4 µM
- inhibition [2]: Active
- IC50 (HepG2): 25.7 µM
SMILES: Fc1cc2nc3ccccc3c(NCc3nc4ccccc4[nH]3)c2cc1F

- IC50 (K562 [1]): 7.2 µM
- inhibition [2]: Active
- IC50 (HepG2): 6.32 µM
SMILES: COc1cccc2c(Nc3nc4ccccc4[nH]3)c3ccccc3nc12

- IC50 (K562 [1]): 28.5 µM
- inhibition [2]: Active
- IC50 (HepG2): 10.7 µM
SMILES: Fc1ccc2c(NCc3nc4ccccc4[nH]3)c3ccccc3nc2c1

- IC50 (K562 [1]): 15.2 µM
- inhibition [2]: Active
- IC50 (HepG2): 15.4 µM
SMILES: COc1ccc2c(NCc3nc4ccccc4[nH]3)c3ccccc3nc2c1

- IC50 (K562 [1]): 4.68 µM
- inhibition [2]: Active
- IC50 (HepG2): 8.92 µM
SMILES: COc1ccc2nc3ccccc3c(NCc3nc4ccccc4[nH]3)c2c1

- IC50 (K562 [1]): > 50 µM
- inhibition [2]: Active
- IC50 (HepG2): 4.01 µM
SMILES: c1ccc2[nH]c(Nc3c4ccccc4nc4ccccc34)nc2c1

- IC50 (K562 [1]): 11.2 µM
- inhibition [2]: Active
- IC50 (HepG2): > 50 µM
SMILES: c1ccc2[nH]c(CNc3c4ccccc4nc4ccccc34)nc2c1

- IC50 (K562 [1]): 7.46 µM
- inhibition [2]: Active
- IC50 (HepG2): 28.5 µM
SMILES: COc1cccc2c(NCc3nc4ccccc4[nH]3)c3ccccc3nc12
